In article PMC9926120 (The Journal of Biological Chemistry, 2022):
One block for each molecule: values may come before it.

B1: His-tagged scRev7 (S. cerevisiae Rev7) (natural protein)
chain: MNRWVEKWLRVYLKCYINLILFYRNVYPPQSFDYTTYQSFNLPQFVPINRHPALIDYIEELILDVLSKLTHVYRFSICIINKKNDLCIEKYVLDFSELQHVDKDDQIITETEVFDEFRSSLNSLIMHLEKLPKVNDDTITFEAVINAIELELGHKLDRNRRVDSLEEKAEIERDSNWVKCQEDENLPDNNGFQPPKIKLTSLVGSDVGPLIIHQFSEKLISGDDKILNGVYSQYEEGESIFGSLF

Tests used:
scRev7 [1] = assay: SEC oligomeric state and stoichiometry; set-up: species or system S. cerevisiae; conditions: 20 mM Tris, 100 mM NaCl, 2 mM EDTA, 1 mM DTT, pH 8
Outline: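 scRev7 (MCS-1) co-expressed with scRev3 fragments or mutants (MCS-2) from pETDuet-1 in E. coli BL21(DE3); empty MCS-2 for apo-scRev7. Grown in 1L LB at 37 °C, induced with 1 mM IPTG at 20 °C overnight. Lysed by sonication in 20 mM sodium phosphate, 300 mM NaCl, 10 mM imidazole. Cobalt affinity, then Superdex 75 or 200 SEC with comparison of elution volumes.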

MBP-scRev7 = biological target: T1, MBP-scRev7 (Saccharomyces cerevisiae, UniProt P38927); assay: ITC of scRev3 peptides titrated into MBP-scRev7; format: binding, S. cerevisiae; conditions: 25 °C, 50 mM Tris, 100 mM NaCl, pH 8.4, 300 μM peptide titrated into 30 μM MBP-scRev7 in 2.5 μl increments, Fig. S5C
T1 sequence (P38927 1-245): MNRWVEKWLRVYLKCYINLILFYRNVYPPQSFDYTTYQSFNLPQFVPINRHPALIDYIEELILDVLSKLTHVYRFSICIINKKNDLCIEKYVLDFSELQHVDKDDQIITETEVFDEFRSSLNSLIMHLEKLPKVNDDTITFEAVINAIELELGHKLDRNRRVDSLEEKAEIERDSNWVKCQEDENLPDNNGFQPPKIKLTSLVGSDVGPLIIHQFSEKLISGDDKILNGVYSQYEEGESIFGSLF

[2] = biological target: T2, scRev3-RBM12 (residues 510-629), co-expressed with scRev7 (S. cerevisiae, UniProt P14284 510-629); assay: AUC
T2 sequence: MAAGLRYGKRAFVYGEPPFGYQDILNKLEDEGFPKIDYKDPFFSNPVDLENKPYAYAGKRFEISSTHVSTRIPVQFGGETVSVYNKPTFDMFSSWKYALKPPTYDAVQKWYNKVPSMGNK

[3] = biological target: T3, truncated scRev3 fragment containing RBM2, but not RBM1 (residues 545-629) (S. cerevisiae, UniProt P14284 545-629); assay: SEC
T3 sequence: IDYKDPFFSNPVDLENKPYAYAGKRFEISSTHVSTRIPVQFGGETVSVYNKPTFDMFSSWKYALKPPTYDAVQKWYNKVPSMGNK

[4] = biological target: T4, scRev7 fused to the maltose binding protein (MBP-scRev7) (S. cerevisiae, UniProt P38927 1-245); assay: ITC
T4 sequence: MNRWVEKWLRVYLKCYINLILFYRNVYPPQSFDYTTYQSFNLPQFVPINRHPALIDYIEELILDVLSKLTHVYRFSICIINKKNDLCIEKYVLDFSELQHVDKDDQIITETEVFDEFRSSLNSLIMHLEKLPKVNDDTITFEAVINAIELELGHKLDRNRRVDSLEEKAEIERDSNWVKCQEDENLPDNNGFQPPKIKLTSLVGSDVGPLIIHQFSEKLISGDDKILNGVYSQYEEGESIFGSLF

[5] = biological target: B1; assay: AUC
scRev7 [6] = assay: Y2H of scRev7 and scRev3 fragments; format: binding, S. cerevisiae; conditions: scRev7-AD with scRev3 fragment-BD; yeast PJ694-A, 5 to 7 days at 30 °C
Outline: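 GAL4 AD and BD fusions of scRev7 and scRev3 RBM1, RBM2 or RBM12 (WT or mutant), tested in both orientations. Cells were transformed with 2.0 ug of each vector and grown in -LW broth at 30 °C for 3 to 5 days. They were then pelleted, resuspended in sterile water to normalise OD, serially diluted, and plated on -LW and -AHLW. Controls were empty vectors (negative) and AD/BD-fused mouse Rev7 dimerization (positive).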

Molecule: apo-scRev7: scRev7 overexpressed alone (MCS-2 of pETDuet-1 empty)
SEC elution volume comparison (scRev7 [1]): elute at similar volumes

Molecule: scRev3-zipper: scRev3-zipper (residues 573–594), linker region preceding RBM2 (SSTHVSTRIPVQFGGETVSVYN)
binding (heat release) (MBP-scRev7): no heat release that would be consistent with binding

Molecule: scRev7/scRev3-RBM1: scRev7 co-expressed with scRev3-RBM1
SEC elution volume comparison (scRev7 [1]): elute at similar volumes

Molecule: scRev7/scRev3-RBM2: scRev7 co-expressed with scRev3-RBM2, 1:1 complex
SEC elution volume comparison (scRev7 [1]): elute at similar volumes

Molecule: B1
stoichiometry N [2]: 2 scRev7 per scRev3-RBM12
stoichiometry N [3]: 1

stoichiometry N [4]: 1
Molecule: KPTFDMFSSWKYALKPPTYDAVQKWYNKVPSMGNK [scRev3-RBM2 peptide (residues 595-629) used for ITC]

stoichiometry N [5]: 1
Molecule: KPTFDMFSSWKYALKPPTYDAVQKWYNKVPSMGNK (domain or fragment) [scRev3-RBM2 (residues 595-629), co-expressed with scRev7]

stoichiometry N [4]: 1
Molecule: MAAGLRYGKRAFVYGEPPFGYQDILNKLEDEGFPK [scRev3-RBM1 peptide (residues 510-544) used for ITC]

B2: scRev3-RBM12: scRev3-RBM12 (residues 510–629), longer scRev3 construct containing both RBMs (protein)
chain: MAAGLRYGKRAFVYGEPPFGYQDILNKLEDEGFPKIDYKDPFFSNPVDLENKPYAYAGKRFEISSTHVSTRIPVQFGGETVSVYNKPTFDMFSSWKYALKPPTYDAVQKWYNKVPSMGNK
growth on -AHLW plates (scRev7 [6]): yeast grew on plates lacking adenine, histidine, leucine, and tryptophan
